Measured values collected from several papers.
Each line is one published result; the experiments were not run side by side.
Target: Ephrin type-B receptor 4 (EPHB4, Homo sapiens, UniProt P54760)

| Compound | test | conditions | quantity | value |
| --- | --- | --- | --- | --- |
| O=C(Nc1cnn(-c2csc(C(=O)NC3COC3)c2)c1)Nc1ccccc1Cl | enzyme activity, inhibitor | 5 µM | remaining activity | 97.8% |
| CC(C)(O)[C@H]1CC[C@H](Nc2ccc3ncc(-c4cccc(C(F)(F)F)c4)n3n2)CC1 | enzyme activity, inhibitor | 1 µM | remaining activity | 78.2% |
| C[C@@H](c1cccc(C#N)c1)n1cc(Cl)cc(C(N)=O)c1=N | cell-free assay, competition with immobilised ligand | 1 µM | remaining binding | 96% |
| COc1ccc(COc2ccc(Cc3cnc(N)nc3N)cc2OC)cc1 | cell-free assay | 0.5 µM | remaining signal | 90.5% |
| COc1cc(/C=C/C(=O)CC(=O)/C=C/c2ccc(O)c(OC)c2)ccc1O | enzyme activity, inhibitor | 1 µM | activity vs control | 105% |
| Cc1cnc(NC2CCOCC2)nc1-n1cnc(C(=O)NC(CN)c2cc(F)cc(Cl)c2)c1 (centres unmarked) | enzyme activity, inhibitor, radiometric | 1 µM | remaining activity | 89% |
| COc1cccc2c(NCc3ccccc3)nc(-n3c(N)nc4ccccc43)nc12 | target engagement in cells, inhibitor, chemoproteomics | 20 mM | inhibition | -8.8% |
| Cc1ccc(C(=O)Nc2ccc(CN3CCN(C)CC3)c(C(F)(F)F)c2)cc1C#Cc1cnc2cccnn12 | cell-free assay | 23.5 nM | remaining signal | 92% |
| Cc1ccc(C(=O)NCc2ccsc2)cc1C#Cc1cn(C(C)C)c2ncnc(N)c12 | enzyme activity, inhibitor | 1 µM | activity vs control | 28% |
| Cn1c(=O)n(-c2ccc(C(C)(C)C#N)cc2)c2c3cc(-c4cnc5ccccc5c4)ccc3ncc21 | enzyme activity, inhibitor | 10 µM | remaining activity | 99% |
| CN([C@@H]1CCc2c(CC(=O)O)c3cc(S(C)(=O)=O)ccc3n2C1)S(=O)(=O)c1ccc(F)cc1 | cell-free assay, competition with immobilised ligand | 1 µM | remaining binding | 95% |
| Cc1[nH]c(/C=C2\C(=O)Nc3ccc(F)cc32)c(C)c1C(=O)N[C@H]1CCN(C(=O)N(C)C)C1 | enzyme activity, inhibitor | 0.1 µM | remaining activity | 111% |
| O=C(Nc1cnc(Oc2ccc(F)cc2)nc1)N1CCc2ncccc2[C@@H]1c1ccc(F)cc1 | cell-free assay, competition with immobilised ligand | 1 µM | remaining binding | 100% |
| O=C1NC(=O)c2cc(Nc3ccc(F)cc3)c(Nc3ccc(F)cc3)cc21 | cell-free assay | 0.5 µM | remaining signal | 108% |
| CO[C@H]1CC[C@H](CNc2ccc(S(=O)(=O)NC(=O)c3ccc(N4CCN(CC5=C(c6ccc(Cl)cc6)CC(C)(C)CC5)CC4)cc3Oc3cnc4[nH]ccc4c3)cc2[N+](=O)[O-])CC1 | cell-free assay, competition with immobilised ligand | 1 µM | remaining binding | 100% |
| COc1cc(Nc2cnc(C#N)c(O[C@H](C)CN(C)C)n2)ncc1-c1cnn(C)c1 | enzyme activity, inhibitor, radiometric | 1 µM | remaining activity | 96% |
| C[C@@H]1CN(c2cc(-c3nn(C)c4ccc(OC5(C)CC5)cc34)ncn2)C[C@H](C)O1 | cell-free assay, competition with immobilised ligand | 1 µM | remaining binding | 100% |
| COc1cc2ncnc(Nc3ccc(Oc4ccccc4)cc3C)c2cc1OC | enzyme activity, inhibitor | 1 µM | inhibition | 21% |
| CSc1cccnc1N1CCN(Cc2nc3ccccc3[nH]2)CC1 | cell-free assay, competition with immobilised ligand | 1 µM | remaining binding | 100% |
| C=CC(=O)Nc1cc(Nc2nccc(Nc3cc(Cl)c(F)cc3C(C)(C)O)n2)c(OC)cc1N1CC[C@@H](N(C)C)C1 | enzyme activity, inhibitor | 1 µM | inhibition | 7% |
